From ChEMBL document CHEMBL1123823, “[1-Desamino, 7-lysine, 8-arginine]vasotocin: attachment of reporter groups and affinity ligands through the lysine side chain” (J Med Chem, 1987)
Where a SMILES comes first, the peptide text is derived from it. Bridges are numbered along the chain shown (N, C = ends). [ ]: non-standard residue; d: D form. The star is where a group is joined. Benzoyl(4-N3) = [N-]=[N+]=Nc1ccc(C(=O)*)cc1; Mpa = O=C(O)CCS

Key:
Rattus norvegicus [1] = experiment: (§1) Pressor activity was determined in urethane-anesthetized, phenoxybenzamine treated rats.; assay type: functional
Rattus norvegicus [2] = experiment: Antidiuretic activity was determined in water loaded, ethanol-anesthetized rats.; assay type: functional, Urine
[3] = Toad bladder hydroosmotic activity was determined; assay type: functional; conditions: read-out: ED50 (the source's name)
In short: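 Osmometric measurement of bladder water permeability. Bladders were suspended in humidified air, and paper disks holding 8 μL of hypertonic Ringer's, with or without peptide at various concentrations, were placed on the outer surface of the bladder wall. The Ringer's contained NaCl 110, KCl 3.5, CaCl₂ 1, MgCl₂ 1, glucose 5.5 and Tris-HCl 10 mmol/L, pH 7.5, 236 mOsm/kg H₂O. Dose-response curves were constructed.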

Rattus norvegicus [4] = experiment: as §1; assay type: functional, organism-based; conditions: read-out: pA2 (converted)

CC[C@H](C)[C@@H]1NC(=O)[C@@H](Cc2ccc(O)cc2)NC(=O)CCSSC[C@@H](C(=O)N[C@H](CCCCNC(=O)CCCCC2SCC3NC(=O)NC32)C(=O)N[C@@H](CCCN=C(N)N)C(=O)NCC(N)=O)NC(=O)[C@H](CC(N)=O)NC(=O)[C@@H](CCC(N)=O)NC1=O (stereo partly drawn)
Pressor activity (Rattus norvegicus [1]): 0 U/mg
Antidiuretic activity (Rattus norvegicus [2]): 4.3 U/mg
EC50 [3]: 210 nM

CC[C@H](C)[C@@H]1NC(=O)[C@H](Cc2ccc(O)cc2)NC(=O)CCSSC[C@@H](C(=O)N[C@@H](CCCCNC(=O)c2ccc(N=[N+]=[N-])cc2)C(=O)N[C@@H](CCCN=C(N)N)C(=O)NCC(N)=O)NC(=O)[C@H](CC(N)=O)NC(=O)[C@H](CCC(N)=O)NC1=O ([Mpa]YIQNCK(Benzoyl(4-N3))RG-NH2; disulfide 1-6) [listing 1 of 2 here]
Kb (Rattus norvegicus [4]): 251 nM

CC[C@H](C)[C@@H]1NC(=O)[C@H](Cc2ccc(O)cc2)NC(=O)[C@@H](N)CSSC[C@@H](C(=O)N2CCC[C@H]2C(=O)N[C@@H](CCCN=C(N)N)C(=O)NCC(N)=O)NC(=O)[C@H](CC(N)=O)NC(=O)[C@H](CCC(N)=O)NC1=O [VASOTOCIN] (H-CYIQNCPRG-NH2; disulfide 1-6)
Pressor activity (Rattus norvegicus [1]): 160 U/mg
Antidiuretic activity (Rattus norvegicus [2]): 231 U/mg

CC[C@H](C)[C@@H]1NC(=O)[C@H](Cc2ccc(O)cc2)NC(=O)CCSSC[C@@H](C(=O)N2CCC[C@H]2C(=O)N[C@@H](CCCN=C(N)N)C(=O)NCC(N)=O)NC(=O)[C@H](CC(N)=O)NC(=O)[C@H](CCC(N)=O)NC1=O ([Mpa]YIQNCPRG-NH2; disulfide 1-6)
Pressor activity (Rattus norvegicus [1]): 256 U/mg
Antidiuretic activity (Rattus norvegicus [2]): 890 U/mg

CC[C@H](C)[C@@H]1NC(=O)[C@H](Cc2ccc(O)cc2)NC(=O)CCSSC[C@@H](C(=O)N[C@@H](CCCCN)C(=O)N[C@@H](CCCN=C(N)N)C(=O)NCC(N)=O)NC(=O)[C@H](CC(N)=O)NC(=O)[C@H](CCC(N)=O)NC1=O ([Mpa]YIQNCKRG-NH2; disulfide 1-6)
Pressor activity (Rattus norvegicus [1]): 0 U/mg
Antidiuretic activity (Rattus norvegicus [2]): 29 U/mg
EC50 [3]: 22 nM

N=C(N)NCCC[C@H](NC(=O)[C@@H]1CCCN1C(=O)[C@@H]1CSSC[C@H](N)C(=O)N[C@@H](Cc2ccc(O)cc2)C(=O)N[C@@H](Cc2ccccc2)C(=O)N[C@@H](CCC(N)=O)C(=O)N[C@@H](CC(N)=O)C(=O)N1)C(=O)NCC(N)=O [VASOPRESSIN]
EC50 [3]: 9.5 nM

CC[C@H](C)[C@@H]1NC(=O)[C@H](Cc2ccc(O)cc2)NC(=O)CCSSC[C@@H](C(=O)N[C@@H](CCCCNC(=O)c2ccc(N=[N+]=[N-])cc2)C(=O)N[C@@H](CCCN=C(N)N)C(=O)NCC(N)=O)NC(=O)[C@H](CC(N)=O)NC(=O)[C@H](CCC(N)=O)NC1=O ([Mpa]YIQNCK(Benzoyl(4-N3))RG-NH2; disulfide 1-6) [listing 2 of 2 here]
Antidiuretic activity (Rattus norvegicus [2]): 19.7 U/mg
